# Experiments:
# Assay type in all cases: functional
# Mus musculus [1] = assay: Inhibition of the Mouse PBQ Writhing at a dose of 20 mg/kg sc after 60 min; conditions: 1 h, route subcutaneous
# Summary of the method: (§1)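 Mouse phenylbenzoquinone (PBQ) writhing test. Test drug is given sc, ip or iv at the stated pretreatment time before PBQ injection. Mice are placed in individual observation boxes, and total writhes per group are counted over the following 15 min. Vehicle is emulphor/ethanol/saline (1:1:18), diluted from a 1:1 emulphor/ethanol stock, and vehicle-injected controls are run. Result is % inhibition of writhing versus vehicle controls.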
# Mus musculus [2] = assay: Inhibition of the Mouse PBQ Writhing at a dose of 20 mg/kg iv afer 30 min; conditions: 0.5 h; summary of the method: as §1
# Mus musculus [3] = assay: Compound was tested at a dose of 20 mg/kg administered intravenously for a pretreatment time of 10 min; conditions: route intravenous; summary of the method: as §1
# Mus musculus [4] = assay: Compound was tested at a dose of 20 mg/kg administered intraperitoneally for a pretreatment time of 20 min for analgesic activity using phenyl benzoquinone; conditions: route intraperitoneal; summary of the method: as §1
# Mus musculus [5] = assay: Compound was tested at a dose of 20 mg/kg administered subcutaneously for a pretreatment time of 60 min for analgesic activity using phenylbenzoquinone (PBQ); conditions: route subcutaneous; summary of the method: as §1
# Mus musculus [6] = assay: Compound was tested at a dose of 20 mg/kg administered subcutaneously for a pretreatment time of 120 min for analgesic activity using phenylbenzoquinone (PBQ); conditions: route subcutaneous; summary of the method: as §1
# Mus musculus [7] = assay: Compound was tested at a dose of 20 mg/kg administered subcutaneously for a pretreatment time of 15 min for analgesic activity using phenylbenzoquinone (PBQ); conditions: route subcutaneous; summary of the method: as §1
# Mus musculus [8] = assay: Inhibition of the Mouse PBQ Writhing at a dose of 20 mg/kg iv afer 10 min; summary of the method: as §1
# Mus musculus [9] = assay: Inhibition of the Mouse PBQ Writhing at a dose of 20 mg/kg sc after 15 min; conditions: 0.25 h, route subcutaneous; summary of the method: as §1
# Mus musculus [10] = assay: Compound was tested at a dose of 20 mg/kg administered intraperitoneally for a pretreatment time of 60 min; conditions: route intraperitoneal; summary of the method: as §1
# Mus musculus [11] = assay: Inhibition of the Mouse PBQ Writhing at a dose of 20 mg/kg ip afer 60 min; conditions: 1 h, route intraperitoneal; summary of the method: as §1
# Mus musculus [12] = assay: Inhibition of the Mouse PBQ Writhing at a dose of 20 mg/kg sc after 120 min; conditions: 2 h, route subcutaneous; summary of the method: as §1
# Mus musculus [13] = assay: Inhibition of the Mouse PBQ Writhing at a dose of 20 mg/kg ip afer 20 min; conditions: route intraperitoneal; summary of the method: as §1
# Mus musculus [14] = assay: Inhibition of the Mouse PBQ Writhing at a dose of 5 mg/kg sc after 60 min; conditions: 1 h, route subcutaneous; summary of the method: as §1
# Mus musculus [15] = assay: Compound was tested at a dose of 10 mg/kg administered subcutaneously for a pretreatment time of 60 min for analgesic activity using phenylbenzoquinone (PBQ); conditions: route subcutaneous; summary of the method: as §1
# Mus musculus [16] = assay: Compound was tested at a dose of 5 mg/kg administered subcutaneously for a pretreatment time of 60 min for analgesic activity using phenylbenzoquinone (PBQ); conditions: route subcutaneous; summary of the method: as §1
# Mus musculus [17] = assay: Inhibition of the Mouse PBQ Writhing at a dose of 10 mg/kg sc after 60 min; conditions: 1 h, route subcutaneous; summary of the method: as §1
Structure (SMILES),inhibition in vivo at 20 mg/kg (Mus musculus [1]) [%],inhibition in vivo at 20 mg/kg (Mus musculus [2]) [%],Analgesic activity (Mus musculus [3]),Analgesic activity (Mus musculus [4]),Analgesic activity (Mus musculus [5]),Analgesic activity (Mus musculus [6]),Analgesic activity (Mus musculus [7]),inhibition in vivo at 20 mg/kg (Mus musculus [8]) [%],inhibition in vivo at 20 mg/kg (Mus musculus [9]) [%],Analgesic activity (Mus musculus [10]),inhibition in vivo at 20 mg/kg (Mus musculus [11]) [%],inhibition in vivo at 20 mg/kg (Mus musculus [12]) [%],inhibition in vivo at 20 mg/kg (Mus musculus [13]) [%],inhibition in vivo at 5 mg/kg (Mus musculus [14]) [%],Analgesic activity (Mus musculus [15]),Analgesic activity (Mus musculus [16]),inhibition in vivo at 10 mg/kg (Mus musculus [17]) [%]
CCCCCC(C)Oc1ccc([C@H]2CCC[C@@H](O)C2)c2[nH]ccc12 (some centres undefined),0,0,24.8,24.4,27.2,32.4,16.7,20.3,21.6,29.2,0,0,10,–,–,–,–
CCCCCC(C)Oc1ccc([C@H]2CCC[C@@H](O)C2)c(O)c1 (some centres undefined),91.4,–,–,–,2.9,–,–,–,–,–,–,–,–,29.2,15.3,23.8,54.5
